RGS4 act: potentiators or activators of RGS4; HEK293 M3R/inducible RGS4, carbachol calcium flux Fluo4; active compounds read low; B-score at 10 µM; 310,000 compounds, 0.92% hits; AID 463111;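 active means B-score of the integrated calcium signal more than 4 SD below the library mean, with starting fluorescence not abnormally high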;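 further: negative B-score means reduced calcium response which marks RGS4 activation or potentiation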
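System: HEK293 FlpIn-TREx cells, stable M3R, doxycycline-inducible RGS4. Timing: overnight RGS4 induction, 30 min dye load 37 °C, 20 min compound RT. Also added: carbachol, ECmax concentration. Measured by: Fluo4 fluorescence kinetic imaging of calcium. Evaluation: integrated calcium ratio converted to B score.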
MrgX1 agonist: activates human MrgX1 receptor signaling; Q96LB2; MrgX1-HEK293 cells, Fluo-4 calcium fluorescence, agonist mode; active compounds read high; B-score at 10 µM; 310,000 compounds, 0.44% hits;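 active means calcium response B-score plate-corrected fluorescence ratio at least 3 library SD, with starting fluorescence B-score inside 5 SD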
Target sequence (Q96LB2 whole entry, looked up): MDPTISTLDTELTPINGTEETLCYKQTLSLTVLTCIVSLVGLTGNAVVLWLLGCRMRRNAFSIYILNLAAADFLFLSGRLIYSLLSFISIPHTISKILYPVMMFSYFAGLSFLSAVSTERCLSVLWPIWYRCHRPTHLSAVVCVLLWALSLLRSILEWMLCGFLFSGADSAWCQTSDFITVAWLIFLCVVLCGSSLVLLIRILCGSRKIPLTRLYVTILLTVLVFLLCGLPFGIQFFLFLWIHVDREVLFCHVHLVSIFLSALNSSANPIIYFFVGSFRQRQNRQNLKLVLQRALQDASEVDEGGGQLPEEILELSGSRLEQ
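Assay system: stable human MrgX1 HEK293 cell line. Quantity: 15,000 cells per well. Schedule: cells plated overnight, dye loaded 0.5 h 37 °C, 0.5 h room temperature. Detection: Fluo-4 NW calcium-flux fluorescence, kinetic read. Read-out basis: peak-minus-minimum fluorescence over baseline, converted to B scores. Control set: positive and negative control wells on each plate.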
RGS4 inh: inhibitors of human RGS4. P49798. HEK293 M3R/RGS4 inducible, Fluo-4 calcium flux; active compounds read high; triggered by carbachol at its EC20. B-score at 10 µM. 310,000 compounds, 0.45% hits. AID 463165;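 active means B-score, a plate-corrected calcium signal, over three deviations above library mean, with baseline fluorescence within five deviations of library mean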;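 further: RGS4 expression induced by doxycycline in cells with stable M3 receptor; B-score is computed from the integrated fluorescence ratio over baseline after carbachol; higher B-score means a larger calcium signal and so more RGS4 inhibition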
MrgX1 antagonist: antagonists of human MrgX1 receptor; B-score at 10 µM; MRGX1-HEK293 calcium flux, Fluo-4, BAM8-22 antagonism; active compounds read low; 310,000 compounds, 1.3% hits; AID 588676; Q96LB2;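 active means calcium-response B-score plate-corrected more than 3 library SD below zero, starting fluorescence within 5 deviations, no agonist response on first addition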;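 further: peak minus trough fluorescence over baseline after final BAM8-22 challenge near maximal dose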
MrgX1 PAM: human MrgX1 positive allosteric modulation, primary screen; 310,000 compounds, 0.63% hits; B-score at 10 µM; MrgX1-HEK293, Fluo-4 calcium flux, FDSS; active compounds read high; Q96LB2;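 active means plate-corrected calcium response at least 3 library SD above typical, normal starting fluorescence, not activating the receptor alone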;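 further: compound read alongside a low EC10 to EC30 dose of BAM8-22 agonist; peak minus trough fluorescence over baseline measured at the second addition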
Hits are given with their value. Most compounds without a hit are left out; they make up all but 3.5% or so of the library.

For O=C(/C=C/c1cccnc1)c1ccc(NC(=O)c2cccc(Br)c2)cc1 the results were RGS4 act inactive, MrgX1 agonist inactive, RGS4 inh inactive, MrgX1 antagonist inactive and MrgX1 PAM 7.1.
Screening N#C/C(=C/c1ccc(F)cc1)C(N)=S returned RGS4 act inactive, MrgX1 agonist 28, RGS4 inh inactive, MrgX1 antagonist inactive and MrgX1 PAM inactive.
Screening COc1cccc(NC(=O)CSc2nc(=O)n(Cc3ccncc3)c3c2CCCC3)c1 returned RGS4 act inactive, MrgX1 agonist inactive, RGS4 inh inactive, MrgX1 antagonist inactive and MrgX1 PAM inactive.
CCOC(=O)c1ccc(NC(=S)N2CCC(O)CC2)cc1 was read as RGS4 act inactive, MrgX1 agonist inactive, RGS4 inh inactive, MrgX1 antagonist inactive and MrgX1 PAM inactive.
`CC(c1ccccc1)N1C(=O)c2ccc(C(=O)Nc3ccc(Br)cc3C(=O)O)cc2C1=O` (stereo unspecified) gave RGS4 act inactive, MrgX1 agonist inactive, RGS4 inh inactive, MrgX1 antagonist -11.1 and MrgX1 PAM inactive.
For COC(=O)c1cc2ccsc2n1Cc1nc(-c2ccc(Cl)cc2)oc1C the results were RGS4 act inactive, MrgX1 agonist inactive, RGS4 inh inactive, MrgX1 antagonist inactive and MrgX1 PAM inactive.
Cc1c(C)c(C)c(CO/N=C/c2cccs2)c(C)c1C was read as RGS4 act inactive, MrgX1 agonist inactive, RGS4 inh inactive, MrgX1 antagonist inactive and MrgX1 PAM 8.2.
CC1=C(C)CS(=O)N(S(=O)(=O)c2ccc(Cl)cc2)C1 (stereo unspecified) was read as RGS4 act inactive, MrgX1 agonist 52, RGS4 inh inactive, MrgX1 antagonist inactive and MrgX1 PAM inactive.
Screening COc1ccc(CCC(=O)Nc2ccc3c(c2)OCO3)cc1 returned RGS4 act inactive, MrgX1 agonist inactive, RGS4 inh inactive, MrgX1 antagonist inactive and MrgX1 PAM inactive.
`O=C1N/C(=N/S(=O)(=O)c2ccccc2)S/C1=C/c1cccnc1` gave RGS4 act inactive, MrgX1 agonist inactive, RGS4 inh inactive, MrgX1 antagonist inactive and MrgX1 PAM inactive.
`COc1cc(=O)[nH]c(SCC(=O)Nc2ccc3ccccc3c2)n1` gave RGS4 act inactive, MrgX1 agonist inactive, RGS4 inh inactive, MrgX1 antagonist inactive and MrgX1 PAM inactive.
`Cc1cc(N2CCC(C)CC2)n2ncc(-c3ccccc3)c2n1` gave RGS4 act -7.34, MrgX1 agonist inactive, RGS4 inh inactive, MrgX1 antagonist inactive and MrgX1 PAM inactive.
For COc1c(O)c(=O)n2c3ccccc3c3ccnc1c32 the results were RGS4 act inactive, MrgX1 agonist inactive, RGS4 inh inactive, MrgX1 antagonist inactive and MrgX1 PAM 37.4.
For CCn1c(C(=O)O)c(CC(=O)Nc2cccc(C(F)(F)F)c2)c2ccccc21 the results were RGS4 act inactive, MrgX1 agonist inactive, RGS4 inh inactive, MrgX1 antagonist inactive and MrgX1 PAM inactive.
`CCC(C)N1C(=O)/C(=C/c2c(NCCCOC(C)C)nc3c(C)cccn3c2=O)SC1=S` (stereo unspecified) gave MrgX1 agonist inactive, MrgX1 antagonist -11 and MrgX1 PAM inactive.
For CC(=O)c1ccc(NC(=S)NC(NC(=O)c2ccco2)C(Cl)(Cl)Cl)cc1 (stereo unspecified) the results were RGS4 act inactive, MrgX1 agonist inactive, RGS4 inh inactive, MrgX1 antagonist inactive and MrgX1 PAM 7.6.
CCN1C(Nc2ccccc2)=NC[C@@H]1CC(C)C was read as RGS4 act inactive, MrgX1 agonist inactive, RGS4 inh inactive, MrgX1 antagonist inactive and MrgX1 PAM inactive.
Screening COc1cccc(/C=C/C(=O)c2cccc([N+](=O)[O-])c2)c1 returned RGS4 act inactive, MrgX1 agonist 38, RGS4 inh inactive, MrgX1 antagonist inactive and MrgX1 PAM inactive.
C=CCN1C(=O)/C(=C/c2ccc(O)c(OC)c2)S/C1=N/c1nccs1 was read as RGS4 act inactive, MrgX1 agonist inactive, RGS4 inh inactive, MrgX1 antagonist inactive and MrgX1 PAM 9.
COc1cc([N+](=O)[O-])ccc1NC(=O)N1CCCCCC1 was read as RGS4 act inactive, MrgX1 agonist inactive, RGS4 inh inactive, MrgX1 antagonist inactive and MrgX1 PAM inactive.
For COc1ccc(-c2cc(C(=O)NCc3ccco3)c3ccccc3n2)cc1 the results were RGS4 act inactive, MrgX1 agonist inactive, RGS4 inh inactive, MrgX1 antagonist inactive and MrgX1 PAM inactive.
